# In the library only some 1.8% were active in any assay of this set; here they are far more common.
# SIAE inh = blocks human sialic acid acetylesterase; Q9HAT2; SIAE FP-Rh probe binding, fluorescence polarization; inhibition, % at 9.66 µM; actives 0.69% (n = 370,000);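 active means inhibition above a cutoff: mean of compounds within the control limits plus 3 SD of those, cut at about 17% in these data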;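 further: 0% = plate median of compound wells and 100% = probe without SIAE protein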
# HTRA1 inhibitor = blocks human HTRA1 serine peptidase; Q92743; inhibition, % at 5.96 µM; actives 0.5% (n = 340,000); AID 504803; recombinant HTRA1, FP-rhodamine activity-based probe, fluorescence polarization; in the data active means inhibition above about 36%;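 further: 0% = enzyme with DMSO and 100% = wells lacking enzyme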
# TCR CD3 inh = inhibitors of human TCR-CD3 interaction; TAMRA-labeled TCR probe fluorescence, biochemical; inhibition, % at 9.4 µM; actives 0.37% (n = 360,000); AID 651800; in the data active means inhibition above about 19%;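 further: recombinant mutant TCR 2C K166C tagged with TAMRA read by polarization; 0% = receptor in buffer alone and 100% = receptor with positive control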
# mABHD4 FP = inhibits mouse alpha/beta hydrolase domain 4; inhibition, % at 8.92 µM; Q8VD66; purified mABHD4, FP-Rh probe fluorescence polarization; actives 0.54% (n = 370,000);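 active means inhibition exceeding the mean over every tested compound plus 3 SD, cut at about 30% in these data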;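 further: 0% = plate median of compound wells and 100% = S159A mutant with DMSO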
# Target sequence (Q8VD66 whole entry, looked up, the tested form may be a part): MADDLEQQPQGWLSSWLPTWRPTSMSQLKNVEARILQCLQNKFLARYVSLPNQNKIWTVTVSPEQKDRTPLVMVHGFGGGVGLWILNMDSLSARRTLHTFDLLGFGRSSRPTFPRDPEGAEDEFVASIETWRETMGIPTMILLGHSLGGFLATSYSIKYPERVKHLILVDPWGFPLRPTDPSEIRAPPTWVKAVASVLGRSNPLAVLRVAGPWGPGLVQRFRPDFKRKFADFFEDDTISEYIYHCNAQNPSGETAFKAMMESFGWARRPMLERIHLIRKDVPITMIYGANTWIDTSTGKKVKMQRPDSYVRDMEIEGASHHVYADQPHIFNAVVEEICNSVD
#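 System: mouse ABHD4 enzyme, wild type / Medium: HEPES pH 7.0, NaCl, Pluronic buffer / Reagent: FP-Rh activity-based fluorescent probe / Control set: S159A mutant high control, sample median low control / Detection: fluorescence polarization with parallel and perpendicular emission, 525/598 nm / Schedule: 45 min + 60 min at 25 °C / Compound dosing: 8.92 µM, single dose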
# DDE Tn6 FP inh = inhibitors of Tn6 peptide binding to human fibrin DD(E); actives 0.21% (n = 370,000); P02675; inhibition, % at 8.3 µM; Fibrin DD(E) TRITC-Tn6 fluorescence polarization displacement; AID 720509;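 active means inhibition above a per-campaign cutoff: mean of compounds within control limits plus 3 SD, cut at about 15% in these data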;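 further: 0% = median of all compound wells on the plate and 100% = blocking peptide control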
# DDE Tn7 FP inh = disrupts Tn7 cyclic peptide binding to fibrin D-Dimer-E complex | AID 720508 | FP displacement of FITC-Tn7 peptide from fibrin DD(E); 0% = median of compound wells per plate | inhibition, % at 8.3 µM | P02675 | actives 0.13% (n = 370,000);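 active means inhibition above the mean of compounds falling within the control limits plus 3 SD of them, cut at about 14% in these data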;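 further: 0% = plate median of compound wells and 100% = 10 µM Aha-Tn7 peptide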
#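 Also added: labelled Tn7 tracer, 0.1 µM; Assay system: human fibrin DD(E) protein; Amount: 2 µM fibrin DD(E); Schedule: 10 min compound pre-incubation, 3 h probe incubation at room temperature; Repeats: one replicate per compound; Read-out basis: percent inhibition; Measured by: fluorescence polarization of the labelled Tn7 tracer.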
# SIAE inh conf = human SIAE inhibition, confirmation | inhibition, % at 9.66 µM | actives 13% (n = 2,300) | shares compounds with SIAE inh | SIAE FP-Rh activity-based probe, fluorescence polarization;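 active means mean inhibition of the replicates above the hit cutoff set in the primary screen, cut at about 17% in these data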;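 further: 0% = SIAE with DMSO and probe and 100% = probe without SIAE; inhibitors lower polarization as more probe stays unbound to SIAE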
# An asterisk follows results filed as active; · = no result given.
SMILES,SIAE inh,HTRA1 inhibitor,TCR CD3 inh,mABHD4 FP,DDE Tn6 FP inh,DDE Tn7 FP inh,SIAE inh conf
Cc1ccc([N+](=O)[O-])cc1NC(=O)C1CCN(S(C)(=O)=O)CC1,20*,0,1,5,0,1,3
O=C1CCCN1c1ccc(S(=O)(=O)N2CCC(c3ccccc3)CC2)cc1,22*,-1,-4,-4,-2,6,-2
CS(=O)(=O)N(Cc1ccc(C(=O)NN=C2CCCC2)cc1)c1ccccc1,0,-5,0,-4,3,8,·
CC1CN(S(=O)(=O)c2cccc(C(=O)N(Cc3nnc(-c4ccccc4Cl)o3)C3CC3)c2)CC(C)O1 (stereo not drawn),17*,2,-11,1,-7,-1,-2
O=C(NCC1CCCCC1)c1cc2ccccc2cc1O,4,-26,0,-1,3,-1,·
Cc1ccc(NC(=S)NNc2ncc(C(F)(F)F)cc2Cl)c(C)c1,-6,12,-4,14,7,-1,·
CCCCN1CN2Cc3cc(F)ccc3C2CS1(=O)=O (stereo not drawn),7,·,·,0,1,-1,·
Cc1cccc(N=C2NC(=O)/C(=C/C=C/c3ccco3)S2)c1C,18*,32,13,21,-4,1,6
CC(NC(=O)CCn1c(=S)[nH]c2ccsc2c1=O)c1ccccc1 (stereo not drawn),19*,1,-5,3,-1,11,1
CCN(Cc1ccncc1)C(=S)Nc1ccccc1,-2,2,3,3,-4,-2,·
O=S(N1CCc2ccccc21)C12CC3CC(CC(C3)C1)C2 (stereo not drawn),23*,-3,2,5,-9,-1,-2
Clc1ccc(-n2c(Cc3cccs3)nnc2SC/C=C/c2ccccc2)cc1,-2,·,·,-2,-3,6,·
COC(=O)c1ccc(N)cc1O,8,-4,-2,-2,-10,-4,·
COC(=O)c1cccc(NC(=O)Nc2ccc(Cl)cc2)c1,19*,·,6,-18,1,3,-1
CC(=O)Nc1nnc(SCC(=O)NC(C)(C)C)s1,21*,-3,7,5,-1,1,-9
C[C@H]1[C@@H](NC(=O)C#Cc2ccccc2)CC[C@@]23CCCN2C(=O)CCC[C@@H]13,4,·,·,2,5,-7,·
CN(C)c1ccc(CNCC2CCCO2)cc1 (stereo not drawn),18*,3,2,-3,-2,3,-2
COc1cccc(CNC(=O)[C@H]2CCCN2C(=O)[C@H]2CCCN2C(=O)N2CCCCC2)c1,6,·,1,3,6,6,·
Cc1ccc(N(Cc2ccc(C(=O)NCC3CCCO3)cc2)S(C)(=O)=O)cc1C (stereo not drawn),20*,-4,7,-4,4,4,2
O=[N+]([O-])c1cc(Cl)cc(/C=N/Nc2nc3ccccc3s2)c1O,4,26,-1,8,-2,7,·
CC12CN3CCN(CC(C3)/C1=N/N=C/c1cccc([N+](=O)[O-])c1)C2,17*,3,1,-1,2,-9,0
CC1(c2ccccc2)NC(=O)N(CC(=O)Nc2ccc(N3CCOCC3)cc2)C1=O (stereo not drawn),19*,4,2,-2,6,-4,5
NC(Cc1ccc(C(F)(F)F)cc1)c1csc(NC(=O)Nc2ccccc2Cl)n1 (stereo not drawn),20*,·,1,2,-7,-10,21*
COCCNc1nc(NCc2ccc(NC(C)=O)cc2)c2sc(-c3ccccc3)cc2n1,27*,·,-10,22,-11,3,18*
O=C(CCS(=O)(=O)c1ccccc1)Nc1cc(Cl)ccc1F,2,·,·,1,0,-5,·
O=C1[C@@H]2Cc3c([nH]c4ccccc34)CN2C(=O)CN1CCCO,18*,-6,-2,0,2,-3,4
Cc1ccccc1CN1CCCCC(NC(=O)C2CCCC2)C1=O (stereo not drawn),1,·,·,1,4,7,·
